H69AR growth 86K: proliferation blockers of H69AR lung cancer cells, primary screen, cell-based, human, 86K library. H69AR lung tumor viability, ATP luminescence, 72 h; stronger effect = lower value. viability, % at 10 µM. 6% of 85,000 active;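 active means viability at or below 40%; inactive means viability above 40%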;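 further: multidrug resistant small cell line overexpressing MRP-1 efflux transporter; 100% = mean luminescence of untreated control wells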
HCT116 PTEN-null: growth suppression of PTEN-null HCT116, primary screen, cell-based, CellTiter-Glo. HCT116 PTEN-null viability, 60 h; stronger effect = lower value. viability, % at 10 µM. 1.2% of 140,000 active;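 active means viability at or below a set limit, 4 SD under the median of all tested compounds, cut at about 3.7% in these data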;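 further: PTEN knockout HCT116 line with beta catenin targeted HCT116 as companion control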
HUVEC prolif 384: inhibitors of HUVEC proliferation, primary screen, cell-based, 384-well; viability, % at 10 µM (by protocol); CellTiter-Glo luminescence, 72 h; stronger effect = lower value; AID 648, 2007; 1.1% of 86,000 active;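 active means viability at or below 30%; inactive means viability above 30%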;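 further: 100% = median luminescence of DMSO-only cell control wells on each plate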
HCT116 bCat-KO: primary screen for growth suppressors in beta-catenin knockout HCT116 cells (colon tumor, human) | HCT116 beta-catenin knockout viability, CellTiter-Glo, 60 h; stronger effect = lower value | viability, % at 10 µM | 1.5% of 140,000 active | AID 818, 2007;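 active means viability at or under a set limit, the compound median less 4 SD, cut at about 6% in these data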;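 further: 0% = Hyamine 1622 control at 20 µM and 100% = untreated cell control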
Fibroblast inh: antiproliferative effect on LL 47 fibroblasts – human, LL 47 cells, CellTiter-Glo luminescence, primary screen; 1.1% of 85,000 active; viability, % at 10 µM; LL 47 human lung fibroblast viability, ATP luminescence; stronger effect = lower value; AID 719, 2007;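 active means viability at or below 50% in the single dose screen; inactive means viability above 50%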;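 further: compound exposure lasted 72 h before the ATP readout; 100% = median luminescence of untreated cell-only wells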
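test system = LL 47 human lung fibroblasts | amount = 1,150 fibroblasts seeded per well | medium = 15% FBS in IMEM | times = overnight cell rest, 72 h compound treatment at 37 °C | measured by = CellTiter-Glo luminescence measuring cellular ATP | read-out = viability percentage against median untreated-cell control | benchmarks = cell-only wells, no compound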
The depositor's hits bear a star; nt = no result shown. Only a selection was taken, and hits are over-represented in it overall.

SMILES | H69AR growth 86K | HCT116 PTEN-null | HUVEC prolif 384 | HCT116 bCat-KO | Fibroblast inh
O=C1NCCCC2c3c(cc(Br)c(O)c3Br)OC12N1CCOCC1 (configuration not stated) | 100 | 99 | 100 | 101 | 109
O=C(CNS(=O)(=O)c1ccc(Cl)cc1)OCC(=O)N1CCCc2ccccc21 | nt | 102 | nt | 95 | nt
Cc1ccc(-n2nc3c([n+]2[O-])CCc2c-3no[n+]2[O-])cc1 | 38* | 19 | 97 | 26 | 94
N#CC(c1ccccc1)c1ccc2c(C(F)(F)F)cc(C(F)(F)F)nc2n1 (configuration not stated) | 24* | 8 | 63 | 14 | 39*
CN(c1ccccc1)c1ccc(/C=C/[N+](=O)[O-])cc1 | nt | 3.5* | nt | 4.7* | nt
Nc1c(C(=O)NCc2ccc3c(c2)OCO3)c2nc3ccccc3nc2n1CCCN1CCOCC1 | 1.1* | 1.4* | 20* | 1.4* | 62
Cc1[nH]c2ccccc2c1C(=O)COC(=O)c1c(-c2c(F)cccc2Cl)noc1C | nt | 75 | nt | 84 | nt
O=C1C=CCC(/C=C/c2ccccc2)O1 (configuration not stated) | nt | 4 | nt | 4.3* | nt
CC(C(=O)O)N1C(=O)/C(=C/c2cccn2C)SC1=S (configuration not stated) | nt | 98 | nt | 97 | nt
CC(=O)Nc1ccc(Nc2nc(C)c([N+](=O)[O-])c(Nc3ccc(NC(C)=O)cc3)n2)cc1 | nt | 86 | nt | 83 | nt
Clc1ccc(-n2nnnc2Sc2ncnc3sccc23)cc1 | 2.0* | nt | 4.6* | nt | 48*
Cc1ccc(NCCC(=O)c2ccc(Br)cc2)cc1 | nt | 105 | nt | 89 | nt
NNC(=O)c1cccc(COc2ccc3c(c2)CCC3)c1 | nt | 86 | nt | 78 | nt
CCCn1c2ccccc2c2nnc(SC(CC)C(=O)Nc3cc(C)on3)nc21 (configuration not stated) | 32* | 87 | 106 | 82 | 110
CCOC(=O)c1c(C(C)(C)C)oc2ccc(O)cc12 | 30* | 78 | 47 | 83 | 94
Cc1nc(C)c(-c2csc(Nc3cccnc3)n2)s1 | 50 | 69 | 66 | 85 | 31*
O=C1C=C(Nc2ccccc2O)c2ccccc2C1=O | 7.9* | 1.8* | 4.7* | 2.3* | 13*
CCn1cc(C(=O)NCc2ccc(Cl)cc2)c(=O)c2cc(S(=O)(=O)N3CCOCC3)ccc21 | 30* | 63 | 86 | 68 | 90
COc1ccc(Br)cc1C(=O)Nc1cccc(-c2nnc(-c3ccco3)o2)c1 | 8.6* | nt | 47 | nt | 114
CCc1ccc2oc(-c3cc(N)ccc3O)nc2c1 | 32* | 34 | 82 | 61 | 68
Cc1ccccc1OCCCC(=O)NCc1ccco1 | nt | 95 | nt | 89 | nt
COc1ccc(O)c(C(=O)CC(=O)c2ccc(F)cc2)c1 | nt | 57 | nt | 68 | nt
CCOC(=O)c1nn(-c2ccccc2)c2nnc(Cc3ccccc3)c(=O)n12 | nt | 94 | nt | 103 | nt
Cc1ccc(NC2=C(NC(=O)c3ccccc3)C(=O)c3ccccc3C2=O)cc1Cl | nt | 5 | nt | 5.7* | nt
CCCCCCN(C(=O)CCCCCN1C(=O)NC(c2ccc(-c3ccccc3)cc2)C(C(=O)OCc2ccccc2)=C1C)C(C(=O)NCCCC)c1ccc(O)cc1 (configuration not stated) | nt | 81 | nt | 84 | nt
SMILES | H69AR growth 86K | HCT116 PTEN-null | HUVEC prolif 384 | HCT116 bCat-KO | Fibroblast inh
CCOC(=O)N1CCC(N2C(=O)c3ccccc3C2Nc2c(C)cccc2C)CC1 (configuration not stated) | 78 | 72 | 111 | 74 | 96
CC(=Nc1ccccc1)C1=C(O)COC1=O | 105 | 119 | 115 | 108 | 109
CCOC(=O)COc1cccc2c(=O)n(CC(=O)NCCc3ccccc3)ccc12 | nt | 106 | nt | 85 | nt
Cc1ccc2nc(/C(C#N)=C\c3ccc(N4CCCCC4)c([N+](=O)[O-])c3)[nH]c2c1 | 18* | 9 | 106 | 27 | 98
Oc1ccc(COCc2ccccc2)c2cccnc12 | 1.6* | 2.3* | 49 | 3.9* | 14*
Cc1ccc2nc(NC(=O)CN(C)S(=O)(=O)c3ccc(Br)s3)sc2c1 | 21* | 21 | 57 | 22 | 97
NC(=O)CSc1nnc(-c2cc(-c3cccs3)nc3ccccc23)o1 | nt | 101 | nt | 100 | nt
Cc1c(/C=N\NC(=O)C2COc3ccc(C(C)(C)C)cc3O2)c2ccccc2n1C (configuration not stated) | nt | 42 | nt | 71 | nt
COc1ccc(Cn2c(-c3ccco3)nc3oc4ccccc4c(=O)c3c2=O)cc1 | 29* | 96 | 75 | 96 | 72
CC1(C)Cc2c(cnn2-c2ccccc2)-c2c1c1ccccc1n2CC(O)CBr (configuration not stated) | 16* | 67 | 58 | 72 | 82
O=C(Nc1ccn(Cc2ccccc2F)n1)c1ccc(COc2ccccc2Cl)cc1 | nt | 17 | nt | 5.9* | nt
COc1cccc(CNC(=O)C(c2ccc(Cl)cc2)C(C)C)c1 (configuration not stated) | nt | 70 | nt | 80 | nt

From PubChem
